Experimental data as given in ChEMBL document CHEMBL3259617, “Design, synthesis, and biological evaluation of (e)-3,4-dihydroxystyryl aralkyl sulfones and sulfoxides as novel multifunctional neuroprotective agents” (J Med Chem, 2014).
Active and inactive are the calls of the source. The rule behind the calls is not given here.

Assays:
[1] = system: Radical scavenging activity; assay: Antioxidant activity assessed as DPPH free radical scavenging effect after 30 mins by spectrophotometric analysis; assay type: functional
Procedure, shortened: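 Compounds and DPPH both in ethanol; equal volumes of test solution and 0.2 mM DPPH solution mixed; control was ethanol plus DPPH. Tested over 1−50 μM. Inhibition % = (A₀ − A_c)/A₀ × 100; IC50 by linear regression. Triplicate wells, three independent runs; vitamin C as reference.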

PC-12 [2] = assay: Neuroprotective activity against H2O2-induced damage in rat PC12 cells assessed as cell viability at 5 uM preincubated for 3 hrs followed by H2O2 challenge measured after 5 hrs by MTT assay; assay type: functional, cell-based
Procedure, shortened: (§1)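 PC12 cells in high-glucose DMEM with 10% FBS, 5% horse serum and antibiotics, 37 °C, 5% CO₂, seeded at 4 × 10⁵ cells mL⁻¹. Pretreated 3 h with compounds (DMSO, diluted in medium), then challenged with H₂O₂ at final 500 μM for 5 h. MTT absorbance at 570 nm; viability relative to untreated cells (100%); mean ± SD, n = 3.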

PC-12 [3] = assay: Neuroprotective activity against 6-OHDA-induced damage in rat PC12 cells assessed as cell viability at 40 uM preincubated for 3 hrs followed by 6-OHDA challenge measured after 48 hrs by MTT assay; assay type: functional, cell-based
Procedure, shortened: (§2)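 PC12 cells grown in high-glucose DMEM with 10% FBS, 5% horse serum and penicillin/streptomycin, 5% CO₂, 37 °C. Seeded at 4 × 10⁵ cells mL⁻¹. Compounds (DMSO stock diluted in medium) applied for 3 h, then 6-OHDA at final 400 μM for 48 h. MTT read at 570 nm; viability given as % of untreated cells; mean ± SD, n = 3.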

[4] = Antineuroinflammatory activity in mouse BV2 cells assessed as inhibition of LPS-induced nitric oxide production preincubated for 3 hrs followed by LPS challenge measured after 24 hrs by Griess assay; assay type: functional, cell-based; details: BV-2
Procedure, shortened: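 BV2 microglia grown in high-glucose DMEM with 10% FBS and penicillin/streptomycin, 5% CO₂, 37 °C. Seeded at 4 × 10⁵ cells mL⁻¹. Compounds in DMSO, diluted in medium, added for 3 h before LPS (final 100 nM). Nitrite in medium read with an NO assay kit at 540 nm after 24 h. Inhibition calculated against the LPS-only and normal controls. IC50 obtained by linear regression.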

[5] = Cytotoxicity against mouse BV2 cells assessed as cell viability by MTT assay; assay type: cell-based, BV-2; parameters: concentration or dose not given beside the values; details: read-out: Activity
[6] = Permeability of the compound at 5 mg/mL after 18 hrs by PAMPA; assay type: physicochemical; details: read-out: permeability
PC-12 [7] = assay: Neuroprotective activity against 6-OHDA-induced damage in rat PC12 cells assessed as cell viability at 5 to 10 uM preincubated for 3 hrs followed by 6-OHDA challenge measured after 48 hrs by MTT assay; assay type: functional, cell-based; procedure, shortened: as §2
PC-12 [8] = assay: Neuroprotective activity against H2O2-induced damage in rat PC12 cells assessed as cell viability at 2.5 uM preincubated for 3 hrs followed by H2O2 challenge measured after 5 hrs by MTT assay; assay type: functional, cell-based; procedure, shortened: as §1

Structure (SMILES)	IC50 [1] [µM]	Activity (PC-12 [2])	Activity (PC-12 [3])	IC50 [4] [µM]	viability [5] [%]	Papp at 18 h, 5 mg/mL [6] [×10⁻⁶ cm/s]	Activity (PC-12 [7])	Activity (PC-12 [8])
[O-][S+](/C=C/c1ccc(O)c(O)c1)Cc1ccc(Cl)cc1 (stereo unspecified)	8.1	Active	Active	14	> 90	4.1	–	–
[O-][S+](/C=C/c1ccc(O)c(O)c1)CCCc1ccccc1 (stereo unspecified)	14.4	Active	Active	28.6	> 90	9.1	–	–
O=S(=O)(/C=C/c1ccc(O)c(O)c1)Cc1ccc(Cl)cc1	8.8	Active	Active	11.7	> 90	3.3	–	–
O=S(=O)(/C=C/c1ccc(O)c(O)c1)Cc1ccc(C(F)(F)F)cc1	5.8	Active	Active	15.9	> 90	4.3	Active	–
COc1ccc(C[S+]([O-])/C=C/c2ccc(O)c(O)c2)cc1 (stereo unspecified)	11.5	Active	Active	33	> 90	4.3	–	–
[O-][S+](/C=C/c1ccc(O)c(O)c1)CCc1ccccc1 (stereo unspecified)	11.6	–	Active	42.6	> 90	5	Active	–
[O-][S+](/C=C/c1ccc(O)c(O)c1)Cc1ccccc1 (stereo unspecified)	14.7	Active	Active	50.3	> 90	4.9	–	–
CC(C)(C)c1ccc(C[S+]([O-])/C=C/c2ccc(O)c(O)c2)cc1 (stereo unspecified)	9.9	Active	inactive	9.3	> 90	5.8	–	–
[O-][S+](/C=C/c1ccc(O)c(O)c1)Cc1ccc(C(F)(F)F)cc1 (stereo unspecified)	7.8	Active	Active	15.5	> 90	4.2	–	–
O=S(=O)(/C=C/c1ccc(O)c(O)c1)CCc1ccccc1	10.5	Active	Active	30.6	> 90	5.7	–	–
O=S(=O)(/C=C/c1ccc(O)c(O)c1)CCCCc1ccccc1	17.2	–	Active	19.8	> 90	4.1	–	–
COc1ccc(CS(=O)(=O)/C=C/c2ccc(O)c(O)c2)cc1	9.1	Active	Active	11.9	> 90	6.4	–	–
O=S(=O)(/C=C/c1ccc(O)c(O)c1)Cc1ccccc1	8.1	Active	Active	11.6	> 90	10.1	–	–
CC(C)(C)c1ccc(CS(=O)(=O)/C=C/c2ccc(O)c(O)c2)cc1	9.5	Active	inactive	12.6	> 90	4.7	–	Active
O=C(/C=C/c1ccc(O)c(O)c1)OCCc1ccccc1	–	Active	Active	–	–	–	Active	Active
O=S(=O)(/C=C/c1ccc(O)c(O)c1)CCCc1ccccc1	9.9	Active	Active	10.5	> 90	4.1	–	Active
[O-][S+](/C=C/c1ccc(O)c(O)c1)CCCCc1ccccc1 (stereo unspecified)	16.2	–	Active	36.8	> 90	4.5	–	–
